# Test results from ChEMBL document CHEMBL4689842, “EUbOPEN Chemogenomics Library wave 1” (2021).
# Where “and” joins values, the source holds several entries; their conditions need not be identical. Equal values may be shown once.
# Tested on: Fibroblast
# Assay: Multiplex assay against human fibroblast
# Type: toxicity, cell-based
# In short: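 On a CQ1 microscope at 37°C and 5% CO2, live cells were imaged after compound addition. They had been stained at seeding with Hoechst33342, BioTracker Green Microtubule Cytoskeleton Dye, MitoTracker Red and Annexin V Alexa Fluor 680. CellPathfinder machine-learning gating assigned cells to Hoechst high-intensity objects or normal cells, normal cells to healthy, pyknosed or fragmented nuclei, and pyknosed cells to mitotic or apoptotic. Tubulin, mitochondrial-mass and membrane-permeability phenotypes are per cents of healthy-nucleus cells.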
# [1] = 12 h, 1 µM, compound concentration 1 uM, replicate 1
# [2] = 12 h, 1 µM, compound concentration 1 uM, replicate 2
# [3] = 12 h, 10 µM, compound concentration 10 uM, replicate 1
# [4] = 12 h, 10 µM, compound concentration 10 uM, replicate 2
# [5] = 24 h, 1 µM, compound concentration 1 uM, replicate 1
# [6] = 24 h, 1 µM, compound concentration 1 uM, replicate 2
# [7] = 24 h, 10 µM, compound concentration 10 uM, replicate 1
# [8] = 24 h, 10 µM, compound concentration 10 uM, replicate 2
# [9] = 48 h, 1 µM, compound concentration 1 uM, replicate 1
# [10] = 48 h, 1 µM, compound concentration 1 uM, replicate 2
# [11] = 48 h, 10 µM, compound concentration 10 uM, replicate 1
# [12] = 48 h, 10 µM, compound concentration 10 uM, replicate 2
smiles,measurement,setting,value
O=C1NCN(c2ccccc2)C12CCN(CCCOc1ccc(F)cc1)CC2 [SPIRAMIDE],Population Apoptotic (%),[1],75%
same,Population Fragmented Nuclei (%),[1],40%
same,Population Healthy Nuclei (%),[1],31%
same,Population Hoechst High Intensity Objects (%),[1],15%
same,Population Membrane Permeable-Phenotype (%),[1],22%
same,Population Mitochondria Different-Phenotype (%),[1],11%
same,Population Mitotic Cells (%),[1],24%
same,Population Normal (%),[1],84%
same,Population Pyknosed Nuclei (%),[1],28%
same,Population Tubulin-Different-Phenotype (%),[1],33%
same,Total Cell Count,[1],136
same,Population Apoptotic (%),[2],0%
same,Population Fragmented Nuclei (%),[2],10%
same,Population Healthy Nuclei (%),[2],88%
same,Population Hoechst High Intensity Objects (%),[2],7%
same,Population Membrane Permeable-Phenotype (%),[2],0%
same,Population Mitochondria Different-Phenotype (%),[2],10%
same,Population Mitotic Cells (%),[2],100%
same,Population Normal (%),[2],92%
same,Population Pyknosed Nuclei (%),[2],1%
same,Population Tubulin-Different-Phenotype (%),[2],6%
same,Total Cell Count,[2],74
same,Population Apoptotic (%),[3],66%
same,Population Fragmented Nuclei (%),[3],25%
same,Population Healthy Nuclei (%),[3],44%
same,Population Hoechst High Intensity Objects (%),[3],13%
same,Population Membrane Permeable-Phenotype (%),[3],6%
same,Population Mitochondria Different-Phenotype (%),[3],54%
same,Population Mitotic Cells (%),[3],33%
same,Population Normal (%),[3],86%
same,Population Pyknosed Nuclei (%),[3],30%
same,Population Tubulin-Different-Phenotype (%),[3],82%
same,Total Cell Count,[3],162
same,Population Apoptotic (%),[4],50%
same,Population Fragmented Nuclei (%),[4],3%
same,Population Healthy Nuclei (%),[4],88%
same,Population Hoechst High Intensity Objects (%),[4],8%
same,Population Membrane Permeable-Phenotype (%),[4],2%
same,Population Mitochondria Different-Phenotype (%),[4],27%
same,Population Mitotic Cells (%),[4],50%
same,Population Normal (%),[4],91%
same,Population Pyknosed Nuclei (%),[4],7%
same,Population Tubulin-Different-Phenotype (%),[4],12%
same,Total Cell Count,[4],91
same,Population Apoptotic (%),[5],57%
same,Population Fragmented Nuclei (%),[5],31%
same,Population Healthy Nuclei (%),[5],45%
same,Population Hoechst High Intensity Objects (%),[5],13%
same,Population Membrane Permeable-Phenotype (%),[5],25%
same,Population Mitochondria Different-Phenotype (%),[5],5%
same,Population Mitotic Cells (%),[5],42%
same,Population Normal (%),[5],86%
same,Population Pyknosed Nuclei (%),[5],22%
same,Population Tubulin-Different-Phenotype (%),[5],44%
same,Total Cell Count,[5],132
same,Population Apoptotic (%),[6],0%
same,Population Fragmented Nuclei (%),[6],7%
same,Population Healthy Nuclei (%),[6],89%
same,Population Hoechst High Intensity Objects (%),[6],6%
same,Population Membrane Permeable-Phenotype (%),[6],2%
same,Population Mitochondria Different-Phenotype (%),[6],7%
same,Population Mitotic Cells (%),[6],100%
same,Population Normal (%),[6],93%
same,Population Pyknosed Nuclei (%),[6],3%
same,Population Tubulin-Different-Phenotype (%),[6],7%
same,Total Cell Count,[6],76
same,Population Apoptotic (%),[7],70%
same,Population Fragmented Nuclei (%),[7],20%
same,Population Healthy Nuclei (%),[7],60%
same,Population Hoechst High Intensity Objects (%),[7],16%
same,Population Membrane Permeable-Phenotype (%),[7],10%
same,Population Mitochondria Different-Phenotype (%),[7],44%
same,Population Mitotic Cells (%),[7],29%
same,Population Normal (%),[7],83%
same,Population Pyknosed Nuclei (%),[7],18%
same,Population Tubulin-Different-Phenotype (%),[7],85%
same,Total Cell Count,[7],177
same,Population Apoptotic (%),[8],27%
same,Population Fragmented Nuclei (%),[8],3%
same,Population Healthy Nuclei (%),[8],78%
same,Population Hoechst High Intensity Objects (%),[8],6%
same,Population Membrane Permeable-Phenotype (%),[8],2%
same,Population Mitochondria Different-Phenotype (%),[8],21%
same,Population Mitotic Cells (%),[8],72%
same,Population Normal (%),[8],93%
same,Population Tubulin-Different-Phenotype (%),[8],10%
same,Total Cell Count,[8],118
same,Population Apoptotic (%),[9],60%
same,Population Fragmented Nuclei (%),[9],36%
same,Population Healthy Nuclei (%),[9],45%
same,Population Hoechst High Intensity Objects (%),[9],14%
same,Population Membrane Permeable-Phenotype (%),[9],32%
same,Population Mitochondria Different-Phenotype (%),[9],5%
same,Population Mitotic Cells (%),[9],40%
same,Population Normal (%),[9],85%
same,Population Pyknosed Nuclei (%),[9],17%
same,Population Tubulin-Different-Phenotype (%),[9],34%
same,Total Cell Count,[9],133
same,Population Apoptotic (%),[10],0%
same,Population Fragmented Nuclei (%),[10],15%
same,Population Healthy Nuclei (%),[10],83%
same,Population Hoechst High Intensity Objects (%),[10],5%
same,Population Membrane Permeable-Phenotype (%),[10],13%
same,Population Mitochondria Different-Phenotype (%),[10],0%
same,Population Mitotic Cells (%),[10],100%
same,Population Normal (%),[10],94%
same,Population Pyknosed Nuclei (%),[10],0%
same,Population Tubulin-Different-Phenotype (%),[10],36%
same,Total Cell Count,[10],137
same,Population Apoptotic (%),[11],69%
same,Population Fragmented Nuclei (%),[11],31%
same,Population Healthy Nuclei (%),[11],59%
same,Population Hoechst High Intensity Objects (%),[11],22%
same,Population Membrane Permeable-Phenotype (%),[11],3%
same,Population Mitochondria Different-Phenotype (%),[11],47%
same,Population Mitotic Cells (%),[11],30%
same,Population Normal (%),[11],77%
same,Population Pyknosed Nuclei (%),[11],9%
same,Population Tubulin-Different-Phenotype (%),[11],80%
same,Total Cell Count,[11],186
same,Population Apoptotic (%),[12],50%
same,Population Healthy Nuclei (%),[12],64%
same,Population Hoechst High Intensity Objects (%),[12],9%
same,Population Membrane Permeable-Phenotype (%),[12],8%
same,Population Mitochondria Different-Phenotype (%),[12],2%
same,Population Mitotic Cells (%),[12],50%
same,Population Normal (%),[12],90%
same,Population Pyknosed Nuclei (%),[12],3%
same,Population Tubulin-Different-Phenotype (%),[12],29%
same,Total Cell Count,[12],123
COc1cc2nccc(Oc3ccc(NC(=O)Nc4cc(C)on4)c(Cl)c3)c2cc1OC.O,Population Apoptotic (%),[1],66% and 58%
same,Population Fragmented Nuclei (%),[1],38% and 29%
same,Population Healthy Nuclei (%),[1],45% and 54%
same,Population Hoechst High Intensity Objects (%),[1],11% and 12%
same,Population Membrane Permeable-Phenotype (%),[1],10% and 8%
same,Population Mitochondria Different-Phenotype (%),[1],10%
same,Population Mitotic Cells (%),[1],33% and 41%
same,Population Normal (%),[1],88% and 87%
same,Population Pyknosed Nuclei (%),[1],16%
same,Population Tubulin-Different-Phenotype (%),[1],13%
same,Total Cell Count,[1],229 and 203
same,Population Apoptotic (%),[2],40% and 50%
same,Population Fragmented Nuclei (%),[2],63% and 48%
same,Population Healthy Nuclei (%),[2],28% and 18%
same,Population Hoechst High Intensity Objects (%),[2],33% and 40%
same,Population Membrane Permeable-Phenotype (%),[2],27% and 28%
same,Population Mitotic Cells (%),[2],60% and 50%
same,Population Normal (%),[2],66% and 59%
same,Population Tubulin-Different-Phenotype (%),[2],38% and 57%
same,Total Cell Count,[2],95 and 62
same,Population Apoptotic (%),[3],47%
same,Population Fragmented Nuclei (%),[3],30%
same,Population Healthy Nuclei (%),[3],31%
same,Population Hoechst High Intensity Objects (%),[3],13%
same,Population Membrane Permeable-Phenotype (%),[3],17%
same,Population Mitochondria Different-Phenotype (%),[3],31%
same,Population Mitotic Cells (%),[3],52%
same,Population Normal (%),[3],86%
same,Population Pyknosed Nuclei (%),[3],37%
same,Population Tubulin-Different-Phenotype (%),[3],77%
same,Total Cell Count,[3],163
same,Population Apoptotic (%),[4],71%
same,Population Fragmented Nuclei (%),[4],11%
same,Population Healthy Nuclei (%),[4],75%
same,Population Hoechst High Intensity Objects (%),[4],3%
same,Population Membrane Permeable-Phenotype (%),[4],36%
same,Population Mitochondria Different-Phenotype (%),[4],97%
same,Population Mitotic Cells (%),[4],28%
same,Population Normal (%),[4],96%
same,Population Pyknosed Nuclei (%),[4],12%
same,Population Tubulin-Different-Phenotype (%),[4],97%
same,Total Cell Count,[4],58
same,Population Apoptotic (%),[5],76% and 68%
same,Population Fragmented Nuclei (%),[5],41% and 26%
same,Population Healthy Nuclei (%),[5],39% and 59%
same,Population Hoechst High Intensity Objects (%),[5],15% and 11%
same,Population Membrane Permeable-Phenotype (%),[5],3% and 0%
same,Population Mitochondria Different-Phenotype (%),[5],42%
same,Population Mitotic Cells (%),[5],23% and 32%
same,Population Normal (%),[5],84% and 88%
same,Population Pyknosed Nuclei (%),[5],19% and 14%
same,Total Cell Count,[5],231 and 198
same,Population Apoptotic (%),[6],25%
same,Population Fragmented Nuclei (%),[6],58% and 53%
same,Population Healthy Nuclei (%),[6],34% and 19%
same,Population Hoechst High Intensity Objects (%),[6],35% and 29%
same,Population Membrane Permeable-Phenotype (%),[6],10% and 22%
same,Population Mitotic Cells (%),[6],75%
same,Population Normal (%),[6],64% and 70%
same,Total Cell Count,[6],85 and 67
same,Population Apoptotic (%),[7],57%
same,Population Fragmented Nuclei (%),[7],29%
same,Population Healthy Nuclei (%),[7],40%
same,Population Hoechst High Intensity Objects (%),[7],19%
same,Population Membrane Permeable-Phenotype (%),[7],11%
same,Population Mitochondria Different-Phenotype (%),[7],53%
same,Population Mitotic Cells (%),[7],42%
same,Population Normal (%),[7],80%
same,Population Pyknosed Nuclei (%),[7],29%
same,Population Tubulin-Different-Phenotype (%),[7],86%
same,Total Cell Count,[7],158
same,Population Apoptotic (%),[8],92%
same,Population Fragmented Nuclei (%),[8],16%
same,Population Healthy Nuclei (%),[8],60%
same,Population Hoechst High Intensity Objects (%),[8],3%
same,Population Membrane Permeable-Phenotype (%),[8],67%
same,Population Mitochondria Different-Phenotype (%),[8],100%
same,Population Mitotic Cells (%),[8],7%
same,Population Normal (%),[8],96%
same,Population Pyknosed Nuclei (%),[8],23%
same,Population Tubulin-Different-Phenotype (%),[8],97%
same,Total Cell Count,[8],58
same,Population Apoptotic (%),[11],76%
same,Population Fragmented Nuclei (%),[11],33%
same,Population Healthy Nuclei (%),[11],47%
same,Population Hoechst High Intensity Objects (%),[11],22%
same,Population Membrane Permeable-Phenotype (%),[11],10%
same,Population Mitochondria Different-Phenotype (%),[11],60%
same,Population Mitotic Cells (%),[11],23%
same,Population Normal (%),[11],77%
same,Population Pyknosed Nuclei (%),[11],18%
same,Population Tubulin-Different-Phenotype (%),[11],83%
same,Total Cell Count,[11],148
same,Population Apoptotic (%),[12],62%
same,Population Fragmented Nuclei (%),[12],36%
same,Population Healthy Nuclei (%),[12],54%
same,Population Hoechst High Intensity Objects (%),[12],10%
same,Population Membrane Permeable-Phenotype (%),[12],0%
same,Population Mitochondria Different-Phenotype (%),[12],75%
same,Population Mitotic Cells (%),[12],37%
same,Population Normal (%),[12],89%
same,Population Pyknosed Nuclei (%),[12],9%
same,Population Tubulin-Different-Phenotype (%),[12],95%
same,Total Cell Count,[12],98
